{"data": "Results collected from several papers", "cell line": "Calu-3", "effect on": "cell growth or viability"}
{"Structure (SMILES)": "CN1C(=O)c2ccccc2[S+]([O-])c2cc([N+](=O)[O-])ccc2S1(=O)=O (centres unmarked)", "assay": "MTT", "setting": "72 h", "CC50": "> 100 µM"}
{"Structure (SMILES)": "CN(C)C(=O)COC(=O)Cc1ccc(OC(=O)c2ccc(NC(=N)N)cc2)cc1", "assay": "ATP luminescence", "CC50": "> 200 µM"}
{"Structure (SMILES)": "O=C(NCc1ccc(F)cc1)c1cccc(Nc2ccc(-c3ccccc3)nn2)c1", "assay": "MTS", "setting": "48 h", "CC50": "> 100 µM"}
{"Structure (SMILES)": "CC(C)[C@H](NC(=O)c1ccccc1NC(=O)c1ccccc1)C(=O)N[C@H](CO)C(C)C", "assay": "MTT", "setting": "48 h", "CC50": "> 250 µM"}
{"Structure (SMILES)": "COc1cc2ncnc(Nc3ccc(F)c(Cl)c3)c2cc1OCCCN1CCOCC1", "assay": "resazurin", "CC50": "> 60 µM"}
{"Structure (SMILES)": "O=C(Nc1ccc2c(c1)OCO2)c1nnc(C(=O)N2CCCC(C(=O)NCc3ccccc3)C2)s1 (centres unmarked)", "assay": "MTT", "setting": "48 h", "CC50": "151 µM"}
{"Structure (SMILES)": "CCOC(=O)c1c(NCc2ccc(SC)cc2)c2cccc(C)c2[nH]c1=O", "assay": "MTS", "setting": "48 h", "CC50": "> 100 µM"}
{"Structure (SMILES)": "COc1cc(Nc2ccnc3ccc(Br)cc23)cc(OC)c1OC", "assay": "resazurin", "CC50": "> 60 µM"}
{"Structure (SMILES)": "O=C1Nc2cc(C(F)(F)F)ccc2Oc2ccsc21", "assay": "MTT", "setting": "72 h", "CC50": "> 100 µM"}
{"Structure (SMILES)": "CCS(=O)(=O)N1CC(CC#N)(n2cc(-c3ncnc4[nH]ccc34)cn2)C1", "assay": "resazurin", "CC50": "> 60 µM"}
{"Structure (SMILES)": "CCC(CC)COC(=O)[C@H](C)N[P@](=O)(OC[C@H]1O[C@@](C#N)(c2ccc3c(N)ncnn23)[C@H](O)[C@@H]1O)Oc1ccccc1", "assay": "MTT", "setting": "48 h", "CC50": "≥ 250 µM"}
